Assay: Toxicity liver stage against HepG2, at 10uM
Type: cell-based
Design: test concentration 10 uM, cell line HepG2-A16-CD81EGFP
Settings: human, HepG2-A16-CD81EGFP cells; read-out: INHIBITION
Procedure, shortened: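 Uninfected HepG2-A16-CD81EGFP cells, 3 × 10^3 per well, 1536-well, plated on prespotted compound at 10 μM final, parasite-free screening media added to match infected plates; puromycin 10 μM positive, DMSO 0.5% negative; run in parallel with 48 h PbLuc assay at 37 °C, 5% CO2; viability by CellTiter-Glo luminescence, normalized to controls.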

| SMILES | cytotoxicity at 10 µM [%] |
| --- | --- |
| CS(=O)(=O)N1C[C@@H](F)[C@@H](OCc2nc3ccccc3o2)C1 | -4.47 |
| COc1ccc(-c2c[nH]c([C@@H]3COCCN3)n2)cc1 | -4.84 |
| CN(C)c1cc(N2CCN(c3ccccn3)CC2)ncn1 | -2.71 |
| CCCS(=O)(=O)N1CC(=O)N(Cc2ccccc2OC)CC(O)C1 (stereo not given) | -7.44 |
| CC(C)CNC(=O)CNC(=O)c1nc(Cc2c(Cl)cccc2Cl)no1 | 9.11 |
| CN1C(=O)CCc2cc(NC(=O)C3CC3)ccc21 | 0.696 |
| O=S(=O)(NCCNc1cc(-n2cccn2)ncn1)c1cccs1 | -6.58 |
| N#Cc1ccc(C(=O)N2CCCSCC2CN2CCCC2)cc1 (stereo not given) | 10.1 |
| Cn1nc(CNC(=O)c2ccc3c(c2)OCO3)c2c1CCOC2 | -1.82 |
| O=C1CCC2(CCCN(C(=O)c3ccco3)CC2)N1 (stereo not given) | 3.17 |
| Cc1ccc(CN2C[C@H]3CN(CC4CCN(C)CC4)C(=O)[C@H]3C2)s1 | 2.5 |
| O=C1C[C@H]2[C@H](CCN2C(=O)c2cc[nH]n2)N1Cc1cccnc1 | 3.03 |
| Cc1cnc(N2CCC3(CC2)CCN(c2cncnc2)C3=O)nc1 | -13 |
| CCN1CC2(CC1=O)CN(C(C)=O)CCN(S(=O)(=O)CC)C2 (stereo not given) | -2.02 |
| CN(C)S(=O)(=O)N1C[C@H]2CCC[C@@]2(COCC2CCOCC2)C1 | 7.45 |
| CCn1cc2c(n1)C(COCC1CC1)CN(c1ccc(C)nn1)C2 (stereo not given) | 12.8 |
| O=C(C1CN(c2ncc(F)cn2)CC12CCOCC2)N1CCOCC1 (stereo not given) | 13.6 |
| Cc1cc(C(=O)N2CCc3ncnc(-c4cnn(C)c4)c3CC2)c(C)o1 | 4.5 |
| CS(=O)(=O)N1CCc2sc(C(=O)NCc3ccncc3)cc21 | 2.93 |
| COc1ccc(-c2csc(N)c2C#N)cc1 | 4.07 |
| Cc1nn(CC(=O)Nc2ccon2)c(C)c1Br | 9.62 |
| Cc1ccccc1C(=O)NC(C)c1cnn(C)c1 (stereo not given) | 15.7 |

| SMILES | cytotoxicity at 10 µM [%] |
| --- | --- |
| CCn1nc(C)c2nnn(CC(=O)Nc3ccccc3F)c(=O)c21 | 5.37 |
| CSc1nnc(C2CCN(C(=O)N3CCOCC3)CC2)n1C(C)C | 3.8 |
| CS(=O)(=O)NC1(CCc2ccc(NC(=O)C3CC3)nc2)CCCCC1 | 6.56 |
| CC(=O)N1CCC(CCc2ccnc(Nc3ccccn3)c2)CC1 | 5.57 |
| Cc1ccc(Nc2nccc(C3CCN(C(=O)CO)C3)n2)nc1 (stereo not given) | -2.56 |
| CS(=O)(=O)N1CC2(CCN(C3CCCCC3)C2)Cc2ccccc21 (stereo not given) | 3.38 |
| O=S1(=O)NCC2(CCCN(Cc3cccnc3)C2)Oc2ncccc21 (stereo not given) | 6.28 |
| COc1cccc(CN(C)C(=O)c2csc(-c3nnc[nH]3)n2)c1 | -14.4 |
| N#CC(NC(=O)CCCOc1cccnc1)c1ccccc1Cl (stereo not given) | 4.26 |
| O=C(c1ccc(Oc2cccnc2)cc1)N1CCN(CCO)CC1 | -41.5 |
| CC(NCC1(N(C)C)CCOCC1)c1ccc(SC(F)F)cc1 (stereo not given) | -0.79 |
| COc1cc(CNc2nc(C(F)(F)F)no2)cc(OC)c1OC | 1.66 |
| Cn1cc(S(=O)(=O)N(Cc2ccc(F)cc2F)C2CC2)cc1C(N)=O | 5.68 |
| CN(CCc1ccccn1)CCc1nccs1 | 2.01 |
| CNC(=O)CN(C)C(=O)c1ccc(-c2nc(C)cs2)cc1 | -7.77 |
| Cc1cccc(COc2ccc(C(C)NC(=O)CNC(N)=O)cc2)c1 (stereo not given) | -20.9 |
| CCCNC(=O)c1cnc2n1CCCC2 | -3.19 |
| CNC(=O)COC(=O)c1cccc(-n2ccc(C(F)(F)F)n2)c1 | -39.5 |
| CC(=O)N1Cc2ccccc2C[C@H]1C(=O)N(C)Cc1ccccn1 | 6.17 |
| CN(Cc1c(F)cccc1Cl)C(=O)c1cnn(CCN2CCCCC2)c1 | -19.1 |
| CN(Cc1ccc(Cl)cc1)C(=O)Nc1cnn(CC(N)=O)c1 | -17.6 |
| CN(CC(=O)NC(c1ccc(F)cc1)C(F)(F)F)S(C)(=O)=O (stereo not given) | -11.9 |

| SMILES | cytotoxicity at 10 µM [%] |
| --- | --- |
| Cc1nsc(N2CCN(CC(=O)NCc3ccc(F)cc3)CC2)n1 | -6.84 |
| CC(=O)NCC(=O)NC1CCc2nccn2C1 (stereo not given) | -6.99 |
| Cc1ccc(OCC(=O)NC2CC2)nc1 | 4.06 |
| CC(NC(=O)c1ccc(=O)n(C)c1)c1ccc(OCC2CC2)c(F)c1 (stereo not given) | 9.8 |
| Cc1ccc(C(=O)N(C)Cc2csc(C)n2)c(=O)[nH]1 | 3.97 |
| Cc1nc(CN(C)C2CCN(Cc3nc(C4CC4)no3)C2)no1 (stereo not given) | -5.29 |
| CCc1nsc(NC2CC(=O)N(C3CC3)C2)n1 (stereo not given) | 9.43 |
| Cn1nc(Br)c2c(NCCCS(N)(=O)=O)ncnc21 | 16.4 |
| CS(=O)(=O)CCC(=O)N(CCc1cccc(F)c1)C1CC1 | -5.82 |
| COc1cc(CNC2CCN(c3ccccc3)C2)cc(OC)c1OC (stereo not given) | 3.96 |
| CCN(C)CC1CCN(C(=O)NCCC2Cc3ccccc3C2)C1 (stereo not given) | 0.458 |
| O=S(=O)(NCc1ccc(S(=O)(=O)N2CCCC2)s1)c1ccc(Cl)c(Cl)c1 | -41.8 |
| O=S(=O)(CC1CCOCC1)NCc1ncc(-c2ccccc2)o1 | -12.6 |
| CCc1cnc(CNC(=O)N2CCCC(c3ncc[nH]3)C2)s1 (stereo not given) | 8.2 |
| COCCN1CCC(CNC(=O)C2(NC(C)=O)CCCCC2)CC1 | 5.46 |
| CNC(=O)C(C)NC(=O)c1ccc(Oc2cccnc2)cc1 (stereo not given) | 6.32 |
| CC1CCN(C(CNC(=O)CCn2cccn2)c2cccs2)CC1 (stereo not given) | 13.5 |
| CN(Cc1nccn1CC(F)(F)F)C(=O)c1cccc(C#N)c1 | 5.4 |
| Cc1cn(-c2ccccc2)nc1NS(=O)(=O)c1cccc(C(=O)O)c1 | -10.3 |
| CCN1CCCC1CN(CCN(C)C)S(=O)(=O)c1ccc(C#N)cc1 (stereo not given) | -28.3 |
| Cc1ccc2nc(C3CCCN3Cc3csc(C)n3)[nH]c2c1 (stereo not given) | 1.58 |
| CCCN(Cc1ccc(C(=O)NCC2COCCO2)c(=O)[nH]1)C1CC1 (stereo not given) | -15.3 |

| SMILES | cytotoxicity at 10 µM [%] |
| --- | --- |
| CCc1cnc(C)nc1NC(C)C(=O)Nc1cc(F)ccc1C (stereo not given) | -0.682 |
| FC(F)(F)c1cccc(OC2CCN(Cc3ccccn3)CC2)c1 | -0.609 |
| Cc1cc(C)c(C(=O)NC2CCN(c3ncccc3C#N)CC2)c(=O)[nH]1 | 7.24 |
| Cc1nnc(SCCCNC(=O)Cc2ccc3c(c2)OCO3)s1 | 7.75 |
| CN(Cc1ccccc1-n1cccn1)C[C@@H]1CCCN2CCCC[C@H]12 | -8.2 |
| O=C(NCC1CCN(Cc2cc3ccccc3[nH]2)C1)c1ccsc1 (stereo not given) | 15.6 |
| CC(=O)N1CCCn2nc(CNS(=O)(=O)N(C)C(C)C)cc2C1 | 3.54 |
| CSCCC1c2nc[nH]c2CCN1Cc1ccccc1C#N (stereo not given) | -1.57 |
| CCC[C@H]1CN(c2nccc(OC)n2)C[C@@H]1NC(=O)C1CCOCC1 | -142 |
| CCc1nnc(CN(CC)C(=O)CCc2scnc2C)o1 | 7.22 |
| Cn1c(-c2ccc(F)cc2)cn2cc(C(=O)N3CC[C@@H](O)C3)nc2c1=O | 11.1 |
| CCOCc1nc2c(c(NC(CC)c3ccnn3C)n1)CCNCC2 (stereo not given) | -5.53 |
| Cc1nc(C2CCN(C(=O)c3ccc(Cl)s3)CC2)cc(=O)[nH]1 | -0.243 |
| CCC(C)N(Cc1c[nH]c(C)n1)Cc1ccccc1Cl (stereo not given) | 24.2 |
| O=C(Cc1ccc(F)cc1Cl)N1CC[C@H](CO)[C@@H](O)C1 | 8.08 |
| CCn1cc(CNC(=O)CCc2nnc(-c3ccc(C)s3)o2)cn1 | -2.83 |
| CCCN1CC2(CCN(C)CC2)CC1C(=O)NCCn1nc(C)nc1C (stereo not given) | 2.7 |
| CN(c1ccc(C(=O)NCCCN2CCCC2)c(Cl)c1)S(C)(=O)=O | -10 |
| CN1CCCCC1Cc1nc(Cc2cccc(F)c2)no1 (stereo not given) | -148 |
| COc1cc(F)ccc1C(C(=O)O)N(C)CCN1CCCC1 (stereo not given) | -13.4 |
| COc1cnc(N2CC(N3CCOCC3)C2)nc1-c1ccnn1C | 6.24 |
| COc1cccc2c1OCC(C(=O)N(C)CCCc1cnn(C)c1)C2 (stereo not given) | -2.98 |

| SMILES | cytotoxicity at 10 µM [%] |
| --- | --- |
| Cc1ncccc1Oc1nccnc1C1CCN(C(C)C)CC1 | -6.05 |
| O=C(c1n[nH]c(=O)c2ccccc12)N1CCCCC1c1ccn[nH]1 (stereo not given) | -0.285 |
| Cc1cnn(CC2CCCN2Cc2nnc(-c3ccccc3)o2)c1 (stereo not given) | -9.86 |
| Cc1n[nH]c(C2CN(C(=O)CCc3cscn3)CCO2)n1 (stereo not given) | -4.34 |
| Cc1nc(C)n(CC2CCCN2Cc2cc(-c3cccs3)on2)n1 (stereo not given) | -0.367 |
| CCOc1ncccc1CNC(=O)N1CCCC1c1ccsc1 (stereo not given) | -7.69 |
| Cc1ccc(CN2CCC(NC(=O)c3scnc3C)CC2)cc1 | -4.1 |
| CC(C)c1ncc2c(n1)CN(CCCc1nc3ccccc3o1)CC2 | -13.2 |
| c1ccc(OCCN2CCCCC2Cn2cncn2)cc1 (stereo not given) | -15.7 |
| c1csc(-c2nc(CN3CCOC(Cn4cncn4)C3)cs2)c1 (stereo not given) | -3.91 |
| Cc1csc(N2CCN(CC(=O)Nc3nncs3)CC2C)n1 (stereo not given) | -7.44 |
| CCC(CC)C(CNC(=O)Nc1ccc(C)cc1)N1CCOCC1 (stereo not given) | -5.9 |
| CN(CCO)CC1COCCN1C(=O)C1CCCCC1 (stereo not given) | -4.52 |
| Cc1noc(C)c1CN1C[C@@H]2CN(C(=O)c3cnccn3)C[C@@H]2C1 | -1.86 |
| COCC1CC2(CCN(C(N)=O)CC2)CN1Cc1csc(C)n1 (stereo not given) | 8.98 |
| Cc1noc(C)c1CN1CCC2(CC1)CCN(C(=O)c1cscn1)C2 | 1.21 |
| O=C(c1ccc(F)cc1)N1C[C@H]2CCC[C@@]2(COCc2ccccn2)C1 | 2.06 |
| CCS(=O)(=O)N1CCC2(CC1)CC1(CCN(CCOC)CC1)C(=O)N2C | 0.503 |
| Cc1nc(CN2CC[C@H]3[C@H]2CCN3c2nncs2)cs1 | 5.2 |
| Cc1ccc2c(c1)C1(CCNCC1)CN2C(=O)CN(C)C | 0.513 |
| CS(=O)(=O)N1C[C@H]2CC[C@@H](C1)N(C(=O)CCc1n[nH]c3c1CCCC3)C2 | 11 |
| COC1C[C@@H]2CN(C(=O)c3cccc4c3OCCO4)C[C@@H]2C1 (stereo not given in full) | 7.77 |
